Assay outcomes from PubChem BioAssay.
A selection: hits, their analogues and other compounds. The true share with any hit is near 2.6%.
Casp6 inh – caspase-6 (human) enzyme inhibition; purified caspase-6, Z-VEID-R110 cleavage fluorescence; hit rate 0.53% among 350,000; P55212; inhibition, % at 12.5 µM;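 active = mean inhibition across replicates at least about 35%, with every replicate also reaching that limit, limit read from the data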;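 also: 0% = median of neutral control wells and 100% = no fluorescence left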
UCH37 inh – inhibitors of human deubiquitinating enzyme UCH37; purified proteasome/UCH37, Ub-AMC cleavage fluorescence; inhibition, % (test concentration not listed); AID 588478; hit rate 0.33% among 330,000; Q9Y5K5;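 active = mean inhibition over replicate wells above about 20%, limit read from the data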;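 also: 0% = compound-free wells with enzyme and 100% = wells lacking proteasome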
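system = Proteasome-associated human UCH37 deubiquitinase | amount = 0.15 nM proteasome as dispensed | medium = pH 7.4 Tris-HCl (50 mM) with ovalbumin, ATP-MgCl2, DTT | incubation = 30 min preincubation with enzyme, 25 min cleavage at room temperature | detection = AMC fluorescence 355/460 nm | read-out basis = percent inhibition | controls = no-proteasome and no-compound wells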
NSD2 inh – NSD2 (human) methyltransferase inhibition; inhibition, % at 12.5 µM; hit rate 0.54% among 310,000; NSD2 peptide methylation, AlphaScreen, 120 min; O96028; in the data active = inhibition above about 50%
SIRT5 inh – inhibitors of human sirtuin-5 desuccinylase; Q9NXA8; Purified SirT5, succinyl-peptide AMC, trypsin-coupled fluorescence; inhibition, % at 15 µM; hit rate 1.1% among 330,000; AID 652115; in the data active = inhibition above about 15%
FGF22 binding – FGF22 (human) thermal shift binding; hit rate 1.5% among 340,000; recombinant FGF22 thermal shift, SYPRO orange fluorescence; percent of sucrose octasulfate shift, DMSO zero; AID 651658; activity (Tm shift, normalised), % at 9.99 µM; Q9HCT0;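 active = mean Tm shift, scaled 0 neutral to 100 positive control, at about 1.3% or above, every replicate too, limit read from the data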
AlphaScreen art – interferes with AlphaScreen signal, flagging NSD2 false positives. shares compounds with NSD2 inh. AlphaScreen artifact counterscreen, preloaded methylated H4 peptide. AC35, µM (top dose mostly 10 µM), without a hit: at the top dose activity change, negative = signal loss. hit rate 9.4% among 1,500. AID 1053174; call rule not given here
The depositor's hits bear a star; nt = not tested or not shown.

SMILES	Casp6 inh	UCH37 inh	NSD2 inh	SIRT5 inh	FGF22 binding	AlphaScreen art
O=c1[nH]c(=S)[nH]c(O)c1N=Nc1cc(S(=O)(=O)Nc2ccc(Cl)cc2)ccc1Cl	0.0	8.6	65.6*	4.7	0.0	-9.4%
COC(=O)[C@@H]1[C@@H](CO)[C@@H]2Cn3c(ccc(-c4cccc(C(=O)N(C)C)c4)c3=O)[C@H]1N2CC1CC1	1.6	nt	nt	-6.6	nt	nt
COC(=O)[C@H]1[C@H](CO)[C@H]2Cn3c(ccc(-c4cccc(F)c4)c3=O)[C@@H]1N2C(=O)CC1CC1	-3.4	nt	nt	-21.6	-0.1	nt
CCCC#Cc1ccc([C@H]2[C@H]3CN(C(=O)Cc4ccccn4)CCCCN3[C@H]2CO)cc1	1.9	nt	nt	-1.6	-0.2	nt
Cc1cc(C)cc(N2C(=O)NC(=O)/C(=C\C=C\c3ccco3)C2=O)c1	28.1	0.3	71.6*	-5.1	0.5	-1.4%
NS(=O)(=O)c1ccc(N=Nc2c(O)[nH]c(=S)[nH]c2=O)cc1	1.0	nt	3.4	4.7	0.0	nt
CCc1ccc(N2C(=O)NC(=O)/C(=C\C=C\c3ccco3)C2=O)cc1	54.5*	6.3	53.8*	-1.2	0.2	-7.3%
CCCNC(=O)N1[C@@H]2Cn3c(ccc(-c4ccccc4OC)c3=O)[C@H]1[C@@H](C(=O)O)[C@@H]2CO	0.9	nt	nt	-21.2	0.1	nt
O=C1NC(=O)C(=Cc2ccc(SC3CCCCC3)o2)C(=O)N1	66.6*	2.9	62.3*	-5.0	-0.1	0.8%
COC(=O)[C@H]1[C@H](CO)[C@H]2Cn3c(ccc(-c4ccccc4F)c3=O)[C@@H]1N2Cc1cccnc1	-1.0	nt	nt	-3.4	-0.1	nt
CCN1C[C@]2(CO)CC[C@H](OC)[C@@]34C2[C@H](OC)[C@@](O)(C13)[C@@]1(O)C[C@H](OC)[C@H]2C[C@@H]4[C@@H]1[C@H]2OC	2.6	3.0	56.6*	24.3*	-0.1	-0.4%
